Experiments:
Cavia porcellus [1] = species on record: Cavia porcellus; assay: H2 agonistic activity by taking spontaneously beating guinea pig right atrium; type: functional, Cardiac atrium
Summary of the method: (§1)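 Right atrium from male guinea pigs (350–500 g), spontaneously beating, in McEvan's solution at 32.5 °C gassed with O2/5% CO2; 1 h equilibration. Beating rate recorded with a heart frequency meter. Cumulative histamine standard curve (10⁻⁷–10⁻⁵ M bath) run first; after washing, full curve of test agonist. One test per preparation, 3–4 experiments; EC50 mean ± sem (Sachs).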

Cavia porcellus [2] = species on record: Cavia porcellus; assay: H1 agonistic activity by taking guinea pig ileum contraction; type: functional
Summary of the method: (§2)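 Male guinea pigs (350–500 g); 3 cm ileum pieces in Tyrode solution at 37 °C, gassed with O2 containing 5% CO2. Isotonic recording of contraction. A histamine standard curve is run first, with geometrically increasing bath concentrations up to maximal contraction. After washing, a cumulative concentration-response curve of the test agonist follows. Three or four experiments; EC50 as mean ± sem by the method of Sachs.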

[3] = target: Histamine H2 receptor (Cavia porcellus) (UniProt P47747); assay: Intrinsic activity against histamine H2 receptor in guinea pig right atrium; type: tissue-based; settings: Cardiac atrium; summary of the method: as §1
Histamine H2 receptor (Cavia porcellus), sequence (P47747 whole entry): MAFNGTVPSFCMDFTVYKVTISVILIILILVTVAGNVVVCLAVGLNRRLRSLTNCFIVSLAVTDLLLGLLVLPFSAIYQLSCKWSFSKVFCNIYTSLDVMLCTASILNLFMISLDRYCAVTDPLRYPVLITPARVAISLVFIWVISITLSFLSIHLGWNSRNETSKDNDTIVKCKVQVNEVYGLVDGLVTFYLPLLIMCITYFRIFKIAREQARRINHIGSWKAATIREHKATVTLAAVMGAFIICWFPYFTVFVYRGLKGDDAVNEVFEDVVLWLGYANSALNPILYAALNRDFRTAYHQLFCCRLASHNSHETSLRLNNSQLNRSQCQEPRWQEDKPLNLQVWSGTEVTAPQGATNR

Rattus norvegicus [4] = species on record: Rattus norvegicus; assay: H3 agonistic activity against K+ induced histamine in slices of rat brain cortex.; type: functional
Summary of the method: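 Cortical slices (0.3 mm) from male Wistar rats (170–190 g), preloaded 30 min with [³H]-L-histidine (0.3 μM) and washed. Agonist added 5 min before depolarization; slices (2–3 mg protein) incubated 2 min at 37 °C with 2 or 30 mM KCl (final). Stopped by rapid centrifugation; [³H]histamine in tissue and medium quantified. 3–4 experiments; EC50 mean ± sem (Parker and Waud).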

[5] = target: Histamine H1 receptor (Cavia porcellus) (UniProt P31389); assay: Intrinsic activity against histamine H1 receptor in guinea pig ileum; type: tissue-based; summary of the method: as §2
Histamine H1 receptor (Cavia porcellus), sequence (P31389 whole entry): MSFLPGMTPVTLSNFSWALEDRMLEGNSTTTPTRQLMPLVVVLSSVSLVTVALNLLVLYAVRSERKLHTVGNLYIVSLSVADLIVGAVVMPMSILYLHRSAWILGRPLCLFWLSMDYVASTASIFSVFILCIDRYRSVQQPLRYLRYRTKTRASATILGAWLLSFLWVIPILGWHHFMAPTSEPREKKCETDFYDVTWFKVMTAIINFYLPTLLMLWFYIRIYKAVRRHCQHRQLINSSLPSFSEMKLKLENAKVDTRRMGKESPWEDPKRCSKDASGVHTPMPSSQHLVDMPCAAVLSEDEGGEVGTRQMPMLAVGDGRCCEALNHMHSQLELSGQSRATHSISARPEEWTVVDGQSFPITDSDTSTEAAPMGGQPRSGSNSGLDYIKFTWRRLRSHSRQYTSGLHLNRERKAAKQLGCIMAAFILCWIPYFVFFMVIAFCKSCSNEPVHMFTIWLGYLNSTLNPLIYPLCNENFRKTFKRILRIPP

[6] = Kinetic constant Km value of the enzyme; type: ADME
Summary of the method: (§3)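 Histamine N-methyltransferase purified from rat kidney. Increasing substrate concentrations incubated 1 h at 25 °C with unlabeled plus [³H]-S-adenosylmethionine (5 μM final). Stopped with perchloric acid (0.4 N final), then NaOH (1 N final). [³H]-τ-methylhistamine extracted into toluene-isoamyl alcohol (3 + 2) and counted by liquid scintillation.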

[7] = Kinetic constant Vmax value of the enzyme; type: ADME; summary of the method: as §3
Cavia porcellus [8] = species on record: Cavia porcellus; assay: In vitro H1 agonistic activity by taking guinea pig ileum contraction
Cavia porcellus [9] = species on record: Cavia porcellus; assay: In vitro H2 agonistic activity by taking spontaneously beating guinea pig right atrium; settings: Cardiac atrium
Rattus norvegicus [10] = species on record: Rattus norvegicus; assay: In vitro H3 agonistic activity against K+ induced histamine in slices of rat brain cortex.
[11] = Cavia porcellus, Cardiac atrium, read-out: EC50
[12] = Cavia porcellus, Ileum, read-out: EC50

## CC(N)C(C)c1c[nH]cn1 (stereo unspecified)
Cavia porcellus [1]; [11]
  EC50: 940000 nM
Cavia porcellus [2]; [12]
  EC50: 180000 nM
[3]
  Intrinsic activity: 0.66
Rattus norvegicus [4]; Rattus norvegicus
  EC50: 12 nM
[5]
  Intrinsic activity: 0.94

## C[C@H](N)[C@@H](C)c1c[nH]cn1 (relative stereo)
Cavia porcellus [1]
  EC50: Not Active
Cavia porcellus [2]
  EC50: Not Active
Rattus norvegicus [4]; Rattus norvegicus
  EC50: 6.2 nM

## Br.Br.C[C@H](N)[C@H](C)c1c[nH]cn1
[6]
  Km: 2.8 µM
[7]
  Vmax: 1.7 nM/h/mg
Cavia porcellus [1]; [11]
  EC50: 410000 nM
Cavia porcellus [2]; [12]
  EC50: 420000 nM
[3]
  Intrinsic activity: 0.86
Rattus norvegicus [4]; Rattus norvegicus
  EC50: 3.4 nM
[5]
  Intrinsic activity: 0.56

## Br.Br.C[C@@H](N)[C@@H](C)c1c[nH]cn1
Cavia porcellus [1]
  EC50: Not Active
Cavia porcellus [2]
  EC50: Not Active
Rattus norvegicus [4]; Rattus norvegicus
  EC50: 350 nM

## C[C@@H](N)[C@@H](C)c1c[nH]cn1 (relative stereo)
Cavia porcellus [1]
  EC50: Not Active
Cavia porcellus [2]
  EC50: Not Active
Rattus norvegicus [4]
  EC50: 190 nM

## NCCc1c[nH]cn1 [HISTAMINE]
Cavia porcellus [8]
  EC50: 140 nM
Cavia porcellus [9]
  EC50: 1000 nM
[3]
  Intrinsic activity: 1
Rattus norvegicus [10]
  EC50: […]
[5]
  Intrinsic activity: 1
